Values belong to the compound of their own block, whether it stands above or below them.
Columns and labels:
Rattus norvegicus [1] = assay: Toxicity in Wistar Han IGS rat assessed as gastric smooth muscle degeneration at 500 mg/kg, po qd administered for 14 days; type: organism-based; conditions: in vivo, 336 h
How it was run: (§1)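 Wistar Han rats, daily oral dosing for 14 days (5/sex/dose) or 1 month (10/sex/dose); microscopic findings reported as incidence by sex, plus organ weights.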

Canis familiaris [2] = assay: Toxicity in po dosed telemetered beagle dog assessed as increase in heart rate measured over 24 hrs; type: organism-based, Canis lupus familiaris; conditions: in vivo
Canis familiaris [3] = assay: Toxicity in telemetered beagle dog assessed as increase in diastolic pressure at 75 mg/kg administered via oral gavage measured over 24 hrs; type: organism-based, Canis lupus familiaris; conditions: in vivo
Canis familiaris [4] = assay: Toxicity in telemetered beagle dog assessed as increase in heart rate at 20 mg/kg, iv administered as single bolus dose over 2 mins; type: organism-based, Canis lupus familiaris; conditions: in vivo
Canis familiaris [5] = assay: Toxicity in beagle dog assessed as decrease in food consumption at 150 mg/kg, po qd administered for 10 days; type: organism-based, Canis lupus familiaris; conditions: in vivo, 240 h
Rattus norvegicus [6] = assay: Toxicity in Wistar Han IGS rat at 30 mg/kg, po qd administered for 1 month; type: organism-based; conditions: in vivo; how it was run: as §1
Canis familiaris [7] = assay: Toxicity in telemetered beagle dog assessed as foamy salivation at 20 mg/kg, iv administered as single bolus dose over 2 mins; type: organism-based, Canis lupus familiaris; conditions: in vivo
Canis familiaris [8] = assay: Toxicity in beagle dog assessed as renal tubular degeneration at 300 mg/kg, po qd administered for 14 days; type: organism-based, Canis lupus familiaris; conditions: in vivo, 336 h
Rattus norvegicus [9] = assay: Unbound Cmax in Wistar Han IGS rat at 500 mg/kg, po qd administered for 14 days; type: ADME, organism-based; conditions: in vivo, 336 h
How it was run: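 Wistar Han rats were dosed orally once daily for 14 days (exploratory, 5/sex/dose) or 1 month (toxicity, 10/sex/dose). Toxicokinetic satellite animals (3–4/sex/dose) were used, and steady-state systemic exposure is given as the mean of male and female values combined.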

Canis familiaris [10] = assay: Toxicity in telemetered beagle dog assessed as emesis at 20 mg/kg, iv administered as single bolus dose over 2 mins; type: organism-based, Canis lupus familiaris; conditions: in vivo
Canis familiaris [11] = assay: Toxicity in beagle dog assessed as increase in heart rate at 50 to 150 mg/kg, po qd administered for 1 month; type: organism-based, Canis lupus familiaris; conditions: in vivo
Canis familiaris [12] = assay: Toxicity in beagle dog assessed as body weight gain at 150 mg/kg, po qd administered for 10 days; type: organism-based, Canis lupus familiaris; conditions: in vivo, 240 h
Canis familiaris [13] = assay: Unbound AUC in beagle dog at 300 mg/kg, po qd administered for 14 days; type: ADME, organism-based, Canis lupus familiaris; conditions: in vivo, 336 h
How it was run: (§2)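 Beagle dogs were dosed orally once daily in a 14-day exploratory study or 1-month toxicity studies. Steady-state systemic exposure over the 24 h dosing interval is reported as the mean of male and female values combined.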

Canis familiaris [14] = assay: Toxicity in telemetered beagle dog assessed as increase in heart rate at 10 mg/kg administered via oral gavage measured over 24 hrs; type: organism-based, Canis lupus familiaris; conditions: in vivo
Canis familiaris [15] = assay: Toxicity in telemetered beagle dog assessed as increase in systolic pressure at 25 mg/kg administered via oral gavage measured over 24 hrs; type: organism-based, Canis lupus familiaris; conditions: in vivo
Canis familiaris [16] = assay: Toxicity in beagle dog assessed as unscheduled death at 300 mg/kg, po qd administered for 14 days; type: organism-based, Canis lupus familiaris; conditions: in vivo, 336 h
Canis familiaris [17] = assay: Unbound Cmax in beagle dog at 50 mg/kg, po qd administered for 1 month; type: ADME, organism-based, Canis lupus familiaris; conditions: in vivo
How it was run: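 Beagle dogs were given the compound orally once daily for 1 month in a toxicity study, with 2 dogs per sex per dose group. Plasma exposure was measured at steady state across the 24 h dosing interval.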

Canis familiaris [18] = assay: Toxicity in beagle dog assessed as renal tubular regeneration at 300 mg/kg, po qd administered for 14 days; type: organism-based, Canis lupus familiaris; conditions: in vivo, 336 h
[19] = target: T1, Diacylglycerol O-acyltransferase 2 (Canis lupus familiaris, UniProt A0A8I3NDW2); assay: Inhibition of dog DGAT2
T1 sequence (A0A8I3NDW2 whole entry): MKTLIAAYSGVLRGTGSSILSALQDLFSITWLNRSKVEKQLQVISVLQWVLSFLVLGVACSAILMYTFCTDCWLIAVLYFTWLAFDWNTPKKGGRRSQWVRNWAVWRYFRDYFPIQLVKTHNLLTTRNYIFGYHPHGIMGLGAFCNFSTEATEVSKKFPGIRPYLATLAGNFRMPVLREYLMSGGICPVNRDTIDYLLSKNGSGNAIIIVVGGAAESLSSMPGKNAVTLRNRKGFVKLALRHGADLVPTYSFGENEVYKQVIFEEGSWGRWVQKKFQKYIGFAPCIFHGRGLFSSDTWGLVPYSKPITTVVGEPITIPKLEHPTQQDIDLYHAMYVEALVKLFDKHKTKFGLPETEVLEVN

[20] = Plasma clearance in beagle dog at 1 mg/kg, iv; type: ADME, organism-based, Canis lupus familiaris
[21] = Ratio of Cmax in beagle dog at 30 mg/kg, po qd administered for 1 month to IC50 for in vitro inhibition of dog DGAT2; type: organism-based, Canis lupus familiaris; conditions: in vivo
How it was run: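 One-month toxicity study in Beagle dogs with N = 2/sex/dose. Plasma exposure at each dose level was referenced to the dog DGAT2 enzymatic IC50, reported as the geometric mean of at least three replicates.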

Canis familiaris [22] = assay: Toxicity in telemetered beagle dog assessed as increase in diastolic pressure at 5 mg/kg administered via oral gavage measured during 4 hrs of post dosing; type: organism-based, Canis lupus familiaris; conditions: in vivo
Canis familiaris [23] = assay: Toxicity in telemetered beagle dog assessed as increase in diastolic pressure at 50 mg/kg administered via oral gavage measured during 4 hrs of post dosing; type: organism-based, Canis lupus familiaris; conditions: in vivo
Canis familiaris [24] = assay: Toxicity in beagle dog at 3 to 30 mg/kg, po qd administered for 1 month; type: organism-based, Canis lupus familiaris; conditions: in vivo
Canis familiaris [25] = assay: Toxicity in telemetered beagle dog assessed as increase in systolic pressure at 25 mg/kg administered via oral gavage measured during 4 hrs of post dosing; type: organism-based, Canis lupus familiaris; conditions: in vivo
Canis familiaris [26] = assay: Unbound AUC in beagle dog at 3 mg/kg, po qd administered for 1 month; type: ADME, organism-based, Canis lupus familiaris; conditions: in vivo; how it was run: as §2
[27] = Ratio of Cmax in telemetered beagle dog at 25 mg/kg administered via oral gavage measured over 24 hrs to IC50 for in vitro inhibition of dog DGAT2; type: organism-based, Canis lupus familiaris; conditions: in vivo
How it was run: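 Telemetered Beagle dogs given single oral doses (5, 25 and 50 mg kg–1), with systolic and diastolic blood pressure and heart rate monitored after dosing. Cmax is related to the dog DGAT2 enzymatic IC50, which is the geometric mean of at least three replicates.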

SMILES: CS(=O)(=O)O.O=C([C@@H]1CCCN(c2ccc3nc(C4(n5cc(Cl)cn5)CC4)[nH]c3n2)C1)N1CCCC1
Activity (Rattus norvegicus [1]): Toxic
Activity (Canis familiaris [2]): Dose-dependent effect
Activity (Canis familiaris [3]): 6 mmHg
Activity (Canis familiaris [4]): 27 bpm
Activity (Canis familiaris [5]): Toxic
Activity (Rattus norvegicus [6]): Non-Toxic
Activity (Canis familiaris [7]): Non-Toxic
Activity (Canis familiaris [8]): Toxic
fCmax (Rattus norvegicus [9]): 18.8 µM
Activity (Canis familiaris [10]): Non-Toxic
Activity (Canis familiaris [11]): Toxic
Activity (Canis familiaris [12]): Toxic
fAUC (Canis familiaris [13]): 78300 ng·h/mL
Activity (Canis familiaris [14]): 4 to 10 bpm
Activity (Canis familiaris [15]): 5 mmHg
Activity (Canis familiaris [16]): Toxic
fCmax (Canis familiaris [17]): 12.7 µM
Activity (Canis familiaris [18]): Toxic

IC50 [19]: 41 nM
clearance [20]: 4 mL/min/kg
Ratio [21]: 92
fAUC (Canis familiaris [26]): 797 ng·h/mL
SMILES: C[C@@H](c1nc2ccc(N3CCC[C@@H](C(=O)N4CCCC4)C3)nc2[nH]1)n1cc(Cl)cn1
Activity (Canis familiaris [22]): 4 to 6 mmHg
Activity (Canis familiaris [23]): 6 mmHg
Activity (Canis familiaris [24]): Non-Toxic
Activity (Canis familiaris [25]): 6 mmHg
Ratio [27]: 52

Source: ChEMBL document CHEMBL4261487, “Small structural changes of the imidazopyridine diacylglycerol acyltransferase 2 (DGAT2) inhibitors produce an improved safety profile” (Medchemcomm, 2017)
